High-throughput results (PubChem)
Fibroblast inh: blocks proliferation of human lung fibroblasts | LL 47 human lung fibroblast viability, ATP luminescence; hits give low values | viability, % at 10 µM | actives 1.1% (n = 85,000) | AID 719;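 active = viability at or below 50% in the single dose screen; inactive = viability above 50%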;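 note: compound exposure lasted 72 h before the ATP readout; 100% = median luminescence of untreated cell-only wells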
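material = human LL 47 lung fibroblast cells | dosing = compounds added from tenfold dosing solution, 0.1% DMSO final | timing = overnight cell rest, 72 h compound treatment at 37 °C | measured by = CellTiter-Glo luminescence measuring cellular ATP | evaluation = % viability versus median cells-only luminescence | control set = cell-only wells, no compound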
H69AR inhibit: blocks growth of human H69AR lung tumor cells; H69AR lung tumor viability, ATP luminescence, 72 h; hits give low values; viability, % at 10 µM; actives 6% (n = 85,000);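 active = viability at or below 40%; inactive = viability above 40%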;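 note: multidrug resistant small cell line overexpressing MRP-1 efflux transporter; 100% = mean luminescence of untreated control wells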
ERa coact pot: enhances coactivator binding to human estrogen receptor alpha; coactivator binding (% of control), % at 25.6 µM; actives 1.3% (n = 86,000); TR-FRET ERalpha-LBD/SRC-Cy5 coactivator binding, 2 h; 100 = basal binding, no effect; P03372; AID 639; in the data active = activity above about 200%;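 note: binding measured in presence of low estradiol as agonist stimulus; 0% = peptide alone without receptor and 100% = receptor with peptide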
ERb coact inh: blocks coactivator binding to human estrogen receptor beta. TR-FRET ER-beta LBD / SRC1-Cy5 peptide binding; receptor agonist-loaded with 1 µM estradiol. actives 1.3% (n = 86,000). inhibition, % at 25.6 µM. AID 633. Q92731;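 active = compounds whose percent inhibition of the receptor-coactivator binding signal exceeds about 50% in the single-dose screen, limit read from the data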;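 note: 0% = receptor plus peptide wells without compound and 100% = peptide-only wells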
Target sequence (Q92731 whole entry, looked up, the tested form may be a part): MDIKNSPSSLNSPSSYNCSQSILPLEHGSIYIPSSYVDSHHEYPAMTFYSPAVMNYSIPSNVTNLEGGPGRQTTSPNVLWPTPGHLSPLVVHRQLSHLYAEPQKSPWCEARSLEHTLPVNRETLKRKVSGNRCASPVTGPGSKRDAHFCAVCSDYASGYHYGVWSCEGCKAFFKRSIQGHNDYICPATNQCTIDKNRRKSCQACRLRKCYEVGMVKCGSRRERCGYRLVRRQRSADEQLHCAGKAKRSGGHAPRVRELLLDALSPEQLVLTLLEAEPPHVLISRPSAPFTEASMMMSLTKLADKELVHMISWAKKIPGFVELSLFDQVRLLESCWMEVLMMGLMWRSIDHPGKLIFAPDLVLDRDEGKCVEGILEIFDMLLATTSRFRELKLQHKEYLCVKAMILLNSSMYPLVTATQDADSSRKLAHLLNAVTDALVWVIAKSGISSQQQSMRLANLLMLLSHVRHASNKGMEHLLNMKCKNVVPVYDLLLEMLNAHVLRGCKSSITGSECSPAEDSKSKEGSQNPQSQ
ERa SRC1 inh: ER-alpha (human) coactivator binding inhibition; P03372; TR-FRET ER-alpha LBD / SRC-1 peptide, estradiol-bound; inhibition, % at 25.6 µM; actives 1.7% (n = 86,000); in the data active = inhibition above about 50%;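 note: 0% = receptor plus peptide control and 100% = peptide only without receptor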
HUVEC prolif 384: human endothelial cell proliferation inhibition; viability, % at 10 µM (by protocol); AID 648; HUVEC proliferation, CellTiter-Glo luminescence, 72 h; hits give low values; actives 1.1% (n = 86,000);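 active = viability at or below 30%; inactive = viability above 30%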;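 note: 100% = median luminescence of DMSO-only cell control wells on each plate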
* = called active by the depositor; · = no result given; [ ] = remark or other dose. Hits are enriched below; roughly 9.2% of the tested compounds scored in any of these assays.

SMILES | Fibroblast inh | H69AR inhibit | ERa coact pot | ERb coact inh | ERa SRC1 inh | HUVEC prolif 384
C[C@H]1CCC[C@@H](O)CCC/C=C/c2cc(O)cc(O)c2C(=O)O1 | 70 | 6.5* | 466* | 7 | 3 | 34
c1ccc(Cn2ccnc2)cc1 | 101 | 92 | 107 | -11 | -1 | 94
O=C(Nc1ccncc1)c1c(O)c2ccccc2n(Cc2ccccc2)c1=O | 92 | 17* | 158 | -6 | 4 | 99
O=c1cccc2n1CC1CC2CN(c2ncnc3c2cnn3-c2ccc(Cl)cc2)C1 (stereo not drawn) | 95 | 92 | 106 | 1 | -10 | 95
CN(C)c1ccc2c(c1)N=C(c1ccco1)OP2(=S)N1CCOCC1 (stereo not drawn) | 102 | 66 | 76 | -2 | 22 | 85
Cc1cc(/C=C2/C(=O)NC(=O)N(c3ccccc3)C2=O)c(C)n1-c1ccc(F)cc1 | 89 | 90 | 110 | 43 | 52* | 93
COC(=O)c1cc(C(O)(C(=O)OC)C(F)(F)F)c(/N=C/N(C)C)s1 (stereo not drawn) | 95 | 99 | 79 | 4 | 3 | 96
O=c1[nH]c2ccccc2n1C1CCN(CCCC(c2ccc(F)cc2)c2ccc(F)cc2)CC1 | 69 | 1.7* | 86 | 3 | -3 | 2.7*
Cn1c(O)c(C=Nc2ccc(Cl)cc2)c(=O)n(C)c1=O | 108 | 97 | 86 | -5 | 3 | 82
O=C(NCc1ccc(C(=O)N2CCC3(CC2)OCCO3)cc1)c1cccc(Br)c1 | 108 | 91 | 108 | 9 | 13 | 91
COC(=O)C1CN(C#N)N(c2ccc(Cl)cc2)C12c1ccccc1-c1ccccc12 (stereo not drawn) | 2.1* | 2.3* | 96 | -4 | -10 | 2.4*
CCCNC(=O)c1c(N)n(Cc2ccco2)c2nc3ccccc3nc12 | 92 | 26* | 47 | 35 | 28 | 65
COc1ccc(OCC(=O)N2CCN(CC3CC4C=CC3C4)CC2)cc1 (stereo not drawn) | 111 | 94 | 112 | -6 | 2 | 103
O=c1[nH]c(=O)n(Cc2ccco2)c(O)c1C=NCc1cccs1 | 93 | 96 | 88 | 22 | 9 | 92
CC(C)CCNC(=O)c1c(N)n(Cc2ccc3c(c2)OCO3)c2nc3ccccc3nc12 | 67 | 6.1* | 135 | 5 | 11 | 15*
Cc1nc2c(=O)n(C)c(=O)nc-2n(C)n1 | 2.5* | 2.6* | 108 | -8 | -8 | 5.6*
Nc1c(C(=O)NCc2ccco2)c2nc3ccccc3nc2n1CCN1CCCCC1 | 60 | 1.2* | 71 | 12 | 24 | 19*
CCOC(=O)C(O)(c1ccc(N(CC)S(=O)(=O)c2ccc(C)cc2)cc1)C(F)(F)F (stereo not drawn) | 94 | 81 | 81 | -4 | 7 | 100
Nc1ccnn1C1CCNCC1 | 105 | 92 | 43 | 95*[fluorescence artefact?] | 96*[fluorescence artefact?] | 104
O=C(Cn1cnc2sc3c(c2c1=O)CCCC3)NCCCC(=O)N1CCC2(CC1)OCCO2 | 100 | 97 | 92 | -8 | 0 | 91
Cc1nonc1-c1nc(-c2nonc2N)n[nH]1 | 96 | 85 | 110 | -5 | 2 | 88
COc1ccc(C2NCc3ccc4c(c3-n3cccc32)OCO4)cc1O (stereo not drawn) | 52 | 29* | 109 | 31 | -2 | 43
CC(C)CNC(=O)c1c(N)n(Cc2ccco2)c2nc3ccccc3nc12 | 76 | 34* | 47 | 27 | 40 | 66
CCCCn1c(=O)c(C(=O)Nc2ccccc2S(N)(=O)=O)c(O)c2ccccc21 | 104 | 23* | 149 | 4 | 13 | 74
O=C(c1ccc2c(c1)ncn2C1CCCCC1)N1CCC2(CC1)OCCO2 | 75 | 17* | 104 | 15 | 13 | 60
SMILES | Fibroblast inh | H69AR inhibit | ERa coact pot | ERb coact inh | ERa SRC1 inh | HUVEC prolif 384
CCOP(=O)(OCC)C(C)(C)NC(=O)C(Cl)(Cl)Cl | 95 | 98 | 107 | -8 | -7 | 96
CC1CCC/C=C/C2CC(O)CC2C(O)/C=C/C(=O)O1 (stereo not drawn) | 11* | 2.9* | 100 | -6 | 0 | 8.3*
CC(C)OCCCNC(=O)c1c(N)n(Cc2cccs2)c2nc3ccccc3nc12 | 81 | 98 | 83 | 7 | 6 | 35
O=C(NC[P+](=O)O)OCc1ccccc1 | 102 | 87 | 112 | -4 | 5 | 93
COc1ccccc1N=Cc1c(O)n(C)c(=O)n(C)c1=O | 93 | 1.3* | 116 | -8 | -1 | 97
N#Cc1ccccc1Cn1cc(C(=O)c2cccs2)c2ccccc21 | 88 | 90 | 139 | -2 | -7 | 89
CC(C)(C)n1c(O)c(C=Nc2ccc3c(c2)CCC3)c(=O)[nH]c1=O | 96 | · | 120 | -3 | -5 | 88
O=c1[nH]c(=O)n(CCC2=CCCCC2)c(O)c1C=Nc1cccc(F)c1 | 100 | 59 | 254* | 10 | 20 | 96
Oc1ccc(C2NCc3ccccc3-n3cccc32)cc1Cl (stereo not drawn) | 88 | 87 | 100 | -2 | -10 | 116
O=C(Nc1cccnc1)c1c(O)c2c(n(Cc3ccccc3)c1=O)CCCC2 | 103 | 86 | 89 | 4 | 10 | 94
O=C(c1ccco1)c1cn(Cc2ccc(Cl)cc2)c2ccccc12 | 95 | 11* | 89 | -10 | -1 | 71
Cc1nn(C)c(C)c1/C=C1/CC2C3CC=C4CC(O)CCC4(C)C3CCC2(C)C1=O (stereo not drawn) | 96 | 88 | 81 | 7 | 6 | 101
O=C1CC(N2CCC(n3c(=O)[nH]c4ccccc43)CC2)C(=O)N1c1ccc(F)cc1 (stereo not drawn) | 92 | 103 | 110 | 6 | -6 | 92
CC(C)CNC(=O)c1c(N)n(Cc2ccc3c(c2)OCO3)c2nc3ccccc3nc12 | 88 | 26* | 118 | -19 | 29 | 49
Nc1c(C(=O)OCC2CCCO2)c2nc3ccccc3nc2n1Cc1cccs1 (stereo not drawn) | 97 | 39* | 101 | 9 | 9 | 60
CNCCc1nc(N)n[nH]1 | 104 | 82 | 125 | -5 | 1 | 91
OC1(c2ccc(F)cc2)CC2CCC(C1)N2Cc1nnnn1C1CCCC1 (stereo not drawn) | 93 | 59 | 113 | 3 | 0 | 97
CSc1ncc(Cl)c(C(=O)O)n1 (tested in a mixture with another compound) | 103 | 101 | 108 | 9 | 9 | 94
Cc1ccc(-n2c(O)c(C=NC3CCCC3)c(=O)[nH]c2=O)c(C)c1 | 95 | 100 | 98 | 9 | 9 | 110
Cc1n[nH]c(C)c1CCN | 106 | 101 | 118 | 2 | -4 | 102
CCOc1ccc(N=C2SCCCN2C)cc1 | 96 | 85 | 117 | -6 | -7 | 79
